Results pooled from the literature.
Each line is one published result; the experiments were not run side by side.
Target: Tyrosine-protein kinase HCK (HCK, Homo sapiens, UniProt P08631)

CN(C)c1nccc(-c2cnc3ncccn23)n1  remaining binding (binding; 1 µM): 100%
O=C1NC(c2ccccn2)Sc2ccccc21 (stereo not drawn)  remaining binding (cell-free assay, competition with immobilised ligand; 1 µM): 90%
O=C(NCC1CCOCC1)c1n[nH]cc1NC(=O)c1c(F)cccc1F  remaining binding (binding, competition with immobilised ligand; 1 µM): 100%
CN(C)c1ncc(F)c(-c2cnn3ncccc23)n1  remaining binding (binding; 1 µM): 46%
O=C(c1ccc(Nc2ncc(Cl)c(-c3cc4ccccc4s3)n2)cc1)N1CCC(N2CCCC2)CC1  remaining binding (binding, competition with immobilised ligand; 1 µM): 100%
CN1CCN(c2cnc3c(C4CCN(C(=O)c5ccc(OC(F)(F)F)cc5N)CC4)ncnc3c2)CC1  remaining binding (cell-free assay, competition with immobilised ligand; 1 µM): 95%
CN(C)c1nccc(-c2cnn3ncccc23)n1  remaining binding (binding; 1 µM): 100%
CC(C)CC(=O)N1CCc2nc(-c3ccc(Br)cc3)nc(N(C)Cc3ccccc3)c2C1  remaining binding (cell-free assay, competition with immobilised ligand; 0.1 µM): 94%
FC(F)(F)Oc1cccc(-c2cnc3ccc(-c4ccncc4)nn23)c1  remaining binding (cell-free assay, competition with immobilised ligand; 5 µM): 71%
N[C@H]1CCN(c2nccc(-c3cnn4ncccc34)n2)C1  remaining binding (binding; 1 µM): 98%
CCS(=O)(=O)c1cc2cc(C[C@](O)(CC(C)(C)c3ccc(F)cc3C(N)=O)C(F)(F)F)[nH]c2cn1  remaining binding (cell-free assay, competition with immobilised ligand; 1 µM): 100%
O=C(c1ccc(Nc2ncc(Cl)c(-c3ccc(Cl)s3)n2)cc1)N1CCC(N2CCCC2)CC1  remaining binding (binding, competition with immobilised ligand; 1 µM): 100%
COc1cnc(Nc2cccc(S(N)(=O)=O)c2)nc1N1CCN(c2ccccc2)C(=O)C1  remaining binding (binding, competition with immobilised ligand; 1 µM): 100%
COCCOc1nc(-c2ccc(Cl)nc2)nc2c1CN(C(=O)c1ncn3ccccc13)CC2  remaining binding (cell-free assay, competition with immobilised ligand; 0.1 µM): 100%
C=CC(=O)N1CCC(C(=O)NCC(=O)N2CCN(c3nc(-c4cnc(N)nc4C(F)F)nc(N4CCOCC4)n3)CC2)CC1  remaining binding (binding, competition with immobilised ligand; 1 µM): 86%
CCOCCn1cc(C(=O)Nc2ccc(-n3nc(-c4cccnc4)cc3C(F)(F)F)cn2)ccc1=O  remaining binding (cell-free assay, competition with immobilised ligand; 1 µM): 93%
O=C(c1ccc(Nc2nccc(-c3cc4ccccc4s3)n2)cc1)N1CCC(N2CCCC2)CC1  remaining binding (binding, competition with immobilised ligand; 1 µM): 100%
C[C@H]1CCN(c2nccc(-c3cnn4ncccc34)n2)C1  remaining binding (binding; 1 µM): 95%
CCN1CCN(Cc2ccc(C(=O)Nc3ccc(C)c(Oc4ccc5c(c4)CC(=O)N5)c3)cc2C(F)(F)F)CC1  remaining binding (binding, competition with immobilised ligand; 1 µM): 80%
F[C@@H]1CCN(c2nccc(-c3cnn4ncccc34)n2)C1  remaining binding (binding; 1 µM): 78%
C[C@@H](c1ccc(-n2cnc3c(N)ncnc32)cc1)N1CCc2nn(C)c(Cc3ccccc3)c2C1=O  remaining binding (binding, competition with immobilised ligand; 0.1 µM): 86%
